The record followed here is ChEMBL document CHEMBL4406806, “Design, Synthesis, and Characterization of Ogerin-Based Positive Allosteric Modulators for G Protein-Coupled Receptor 68 (GPR68)” (J Med Chem, 2019).

Activity calls are given as the source filed them. No cut-off for these calls is given here.

The target of series [1] is G-protein coupled receptor 68 (Homo sapiens) (UniProt Q15743). The experiment in a line: Positive allosteric modulation of human GPR68 expressed in HEK293T cells co-expressing Gs assessed as stimulation of proton-mediated cAMP production by measuring allosteric index in HBSS buffer containing pH 6.8 to 8.2 HEPES/pH 8.3 to 8.6 TAPS measured after 20 to 30 mins in presence of PDE inhibitor Ro 20-1724 by luciferase-glo reporter gene assay. The format is functional, cell-based. The essentials: (§1)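 Transient co-transfection of HEK293T with receptor and GloSensor plasmids using PEI, overnight, then replated in DMEM + 1% dFBS for 6–24 h. Luciferin 3.5 mM loaded for 1 h at 37 °C in HBSS/20 mM TAPS, pH 8.40. Proton series: Ca/Mg-free HBSS with MES (pH 5.60–6.70), HEPES (6.80–8.20) or TAPS (8.30–8.60), plus 10 μM Ro 20-1724. BSA 1 mg/mL added where solubility required. Luminescence read at 20–30 min. At least six 16-point proton curves across modulator concentrations, quadruplicate, ≥3 independent assays.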
For orientation: Cyclic AMP is a second messenger, typically raised through Gs and lowered through Gi signalling.

Series [2] has the same target. Nature of the series: Positive allosteric modulation of human GPR68 expressed in HEK293T cells co-expressing Gs assessed as stimulation of proton-mediated cAMP production in HBSS buffer containing pH 6.8 to 8.2 HEPES/pH 8.3 to 8.6 TAPS measured after 20 to 30 mins in presence of PDE inhibitor Ro 20-1724 by luciferase-glo reporter gene assay. The format is functional, cell-based. The essentials: as §1

Series [3] concerns the target G-prodeshotein coupled receptor 4 (Homo sapiens) (UniProt P46093). The experiment in a line: Positive allosteric modulation of human GPR4 expressed in HEK293T cells co-expressing Gs assessed as stimulation of proton-mediated cAMP production at higher concentration in HBSS buffer containing pH 6.8 to 8.2 HEPES/pH 8.3 to 8.6 TAPS measured after 20 to 30 mins in presence of PDE inhibitor Ro 20-1724 by luciferase-glo reporter gene assay. The format is functional, cell-based. The essentials:
as §1

Series [4] concerns the target 5-hydroxytryptamine receptor 2B (Homo sapiens, UniProt P41595). Nature of the series: Antagonist activity at human 5HT2B receptor expressed in Flp-In-HEK cells co-expressing Gq assessed as inhibition of 5HT-induced stimulation of calcium mobilization preincubated for 10 mins followed by 5HT addition by fluo-4 calcium dye-based FLIPR assay. The format is functional, cell-based. Background: Calcium flux is commonly read through the fluorescence of an indicator in the cells.

For series [5], the target named is T1, Melatonin receptor type 1B (Homo sapiens) (UniProt P49286).
T1 sequence (whole entry): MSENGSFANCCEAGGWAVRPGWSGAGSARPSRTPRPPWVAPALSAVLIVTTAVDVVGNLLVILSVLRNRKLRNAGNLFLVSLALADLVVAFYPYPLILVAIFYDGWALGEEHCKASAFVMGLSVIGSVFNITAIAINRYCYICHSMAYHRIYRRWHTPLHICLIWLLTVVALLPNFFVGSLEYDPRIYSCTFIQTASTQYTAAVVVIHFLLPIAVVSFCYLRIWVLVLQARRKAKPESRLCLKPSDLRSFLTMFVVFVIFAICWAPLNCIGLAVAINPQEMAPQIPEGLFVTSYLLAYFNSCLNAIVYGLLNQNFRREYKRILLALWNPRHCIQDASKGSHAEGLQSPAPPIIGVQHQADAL
The experiment in a line: Agonist activity at human MT2 receptor expressed in HTLA cells assessed as stimulation of beta-arrestin recruitment incubated for 16 to 20 hrs by bright-glo luminescence assay relative to control. The format is cell-based. The gist of the method: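 Tango arrestin assay in HTLA cells transfected with receptor DNA overnight in DMEM + 10% FBS, then replated on poly-L-Lys in DMEM + 1% dFBS. Drugs added 6 h later and incubated overnight (16–20 h). Medium removed, Bright-Glo added, luminescence counted.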

Series [6] is described as follows: Toxicity in Swiss albino mouse assessed as effect on clinical parameter at 25 mg/kg, ip administered as single dose. The conditions noted are these: in vivo. The class given is organism-based.

G-protein coupled receptor 68 (Homo sapiens), sequence (Q15743 whole entry): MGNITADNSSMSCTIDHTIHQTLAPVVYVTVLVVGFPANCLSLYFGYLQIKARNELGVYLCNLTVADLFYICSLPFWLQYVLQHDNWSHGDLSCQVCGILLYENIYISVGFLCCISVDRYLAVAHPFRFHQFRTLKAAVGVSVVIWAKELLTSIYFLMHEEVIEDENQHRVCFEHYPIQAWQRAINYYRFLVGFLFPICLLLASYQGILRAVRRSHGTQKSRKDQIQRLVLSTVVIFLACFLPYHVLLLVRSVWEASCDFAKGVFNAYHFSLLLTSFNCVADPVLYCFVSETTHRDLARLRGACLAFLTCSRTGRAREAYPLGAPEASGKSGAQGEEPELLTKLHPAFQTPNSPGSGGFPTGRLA
5-hydroxytryptamine receptor 2B, sequence (P41595 whole entry): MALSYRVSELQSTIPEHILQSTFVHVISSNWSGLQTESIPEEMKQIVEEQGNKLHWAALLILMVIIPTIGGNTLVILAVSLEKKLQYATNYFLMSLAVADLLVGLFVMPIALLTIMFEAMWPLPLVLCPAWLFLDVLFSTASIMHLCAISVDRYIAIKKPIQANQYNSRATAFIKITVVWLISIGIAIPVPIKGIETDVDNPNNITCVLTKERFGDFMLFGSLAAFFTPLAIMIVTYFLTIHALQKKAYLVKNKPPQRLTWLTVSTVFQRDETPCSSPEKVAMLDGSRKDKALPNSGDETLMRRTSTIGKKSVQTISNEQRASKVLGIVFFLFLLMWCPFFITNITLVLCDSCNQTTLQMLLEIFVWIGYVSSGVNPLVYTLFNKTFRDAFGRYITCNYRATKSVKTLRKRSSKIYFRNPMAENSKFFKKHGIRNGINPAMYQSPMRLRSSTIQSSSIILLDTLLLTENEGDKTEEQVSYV
G-prodeshotein coupled receptor 4 (Homo sapiens), sequence (P46093 whole entry, looked up): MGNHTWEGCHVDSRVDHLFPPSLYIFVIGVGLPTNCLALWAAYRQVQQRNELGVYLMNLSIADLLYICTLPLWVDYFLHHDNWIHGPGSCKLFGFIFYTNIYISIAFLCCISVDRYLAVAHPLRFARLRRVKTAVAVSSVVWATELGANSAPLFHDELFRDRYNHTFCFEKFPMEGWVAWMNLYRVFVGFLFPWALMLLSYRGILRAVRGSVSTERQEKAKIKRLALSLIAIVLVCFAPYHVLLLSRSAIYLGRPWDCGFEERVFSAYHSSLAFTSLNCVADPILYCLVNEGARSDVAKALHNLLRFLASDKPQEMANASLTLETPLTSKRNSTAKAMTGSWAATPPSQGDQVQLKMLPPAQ

A word on the Ki: it is a dissociation constant, usually derived from enzyme kinetics or from competition with a known ligand. A word on the Emax: it is the size of the effect at its maximum, as opposed to the concentration needed. For the compound `Nc1nc(NCc2ccc(Oc3ccccc3)cc2)nc(-c2c(F)cccc2CO)n1`, the Activity index in series [1] stood at 6.83. Also, the Activity result in series [2] was “Dose-dependent effect”; in series [6], “Non-Toxic”. Also, the outcome in series [3] was inactive. The Ki in series [4] was determined as 310 nM. Moreover, the Emax in series [5] came out at 24%.
